Activity calls are given as the source filed them. The rule behind the calls is not given here.
Tests used:
RPMI-8226 [1] = assay: Induction of growth suppression in human RPMI-8226 cells assessed as reduction H3K79me3 at 1 uM for 3 days Western blot analysis; type: functional, cell-based; conditions: time 3.0 day
Method in brief: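 RPMI-8226 cells treated with 1 μM DOT1L inhibitor or DMSO for 3 days. H3K79 methylation probed by Western blot with […].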

KMS-11 = assay: Antiproliferative activity against human KMS-11 cells treated 3 days at 1 uM; type: functional, cell-based; conditions: time 3.0 day
Method in brief: (§1)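 Cell lines in 6-well plates, 2 × 10^4 to 8 × 10^5 cells/well, exposed to DOT1L inhibitor at 0.25-1 μM or DMSO, with medium and drug refreshed every 3 days. Viability read with Cell Counting Kit-8 on a microplate reader. Values normalized to untreated cells; mean of 3 replications ± SEM.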

KMS-12-PE [2] = assay: Antiproliferative activity against human KMS-12-PE cells treated 3 days at 1 uM; type: functional, cell-based; conditions: time 3.0 day; method in brief: as §1
RPMI-8226 [3] = assay: Induction of cell cycle arrest in human RPMI-8226 cells assessed as increase in accumulation of cells at G1 phase at 1 uM for 6 days; type: functional, cell-based; conditions: time 6.0 day
Method in brief: (§2)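 Flow cytometric cell cycle analysis of RPMI-8226 and MM.1S cells treated with 1 μM DOT1L inhibitor or DMSO for 6 days. Sub-G1, G0-G1 and S phase populations scored. Summary is from 3 replications, mean ± SEM.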

MM1.S [4] = assay: Induction of cell cycle arrest in human MM1.S cells assessed as increase in accumulation of cells at G0 phase at 1 uM for 6 days; type: functional, cell-based; conditions: time 6.0 day; method in brief: as §2
RPMI-8226 [5] = assay: Induction of apoptosis in human RPMI-8226 cells assessed as viable cells at 1 uM for 6 days by annexin-V based propidium iodide staining based flow cytometric analysis (reference value: 79.67%); type: functional; conditions: RPMI-8226, 144 h, time 6 day, read-out: Activity
RPMI-8226 [6] = assay: Induction of apoptosis in human RPMI-8226 cells assessed as late apoptotic cells at 1 uM for 6 days by annexin-V based propidium iodide staining based flow cytometric analysis (reference value: 10.5%); type: functional; conditions: time 6 day
MM1.S [7] = assay: Induction of apoptosis in human MM1.S cells assessed as viable cells at 1 uM for 6 days by annexin-V based propidium iodide staining based flow cytometric analysis (reference value: 80.4%); type: functional; conditions: 144 h, time 6 day, read-out: Activity
MM1.S [8] = assay: Induction of apoptosis in human MM1.S cells assessed as necrotic cells at 1 uM for 6 days by annexin-V based propidium iodide staining based flow cytometric analysis (reference value: 0.16%); type: functional; conditions: time 6 day
RPMI-8226 [9] = assay: Induction of apoptosis in human RPMI-8226 cells assessed as viable cells at 1 uM for 6 days by annexin-V based propidium iodide staining based flow cytometric analysis (reference value: 79.0%); type: functional; conditions: RPMI-8226, 144 h, time 6 day, read-out: Activity
RPMI-8226 [10] = assay: Induction of apoptosis in human RPMI-8226 cells assessed as late apoptotic cells at 1 uM for 6 days by annexin-V based propidium iodide staining based flow cytometric analysis (reference value: 8.89%); type: functional; conditions: time 6 day
MM1.S [11] = assay: Induction of apoptosis in human MM1.S cells assessed as viable cells at 1 uM for 6 days by annexin-V based propidium iodide staining based flow cytometric analysis (reference value: 77.4%); type: functional; conditions: 144 h, time 6 day, read-out: Activity
RPMI-8226 [12] = assay: Induction of apoptosis in human RPMI-8226 cells assessed as viable cells at 1 uM for 3 days by annexin-V based propidium iodide staining based flow cytometric analysis (reference value: 91.2%); type: functional; conditions: RPMI-8226, 72 h, time 3 day, read-out: Activity
RPMI-8226 [13] = assay: Induction of apoptosis in human RPMI-8226 cells assessed as late apoptotic cells at 1 uM for 3 days by annexin-V based propidium iodide staining based flow cytometric analysis (reference value: 2.43%); type: functional; conditions: time 3 day
RPMI-8226 [14] = assay: Induction of apoptosis in human RPMI-8226 cells assessed as necrotic cells at 1 uM for 3 days by annexin-V based propidium iodide staining based flow cytometric analysis (reference value: 3.40%); type: functional; conditions: time 3 day
MM1.S [15] = assay: Induction of apoptosis in human MM1.S cells assessed as viable cells at 1 uM for 3 days by annexin-V based propidium iodide staining based flow cytometric analysis (reference value: 94.3%); type: functional; conditions: 72 h, time 3 day, read-out: Activity
RPMI-8226 [16] = assay: Effect on human RPMI-8226 cells assessed as change in Myc mRNA level at 1 uM for 3 days by ChIP-qPCR analysis; type: functional, cell-based; conditions: time 3.0 day
Method in brief: (§3)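 ChIP-qPCR for H3K79me2 at IRF4-MYC signaling genes after 1 μM inhibitor or DMSO for 3 days. Signal normalized to input DNA. An intergenic region 28 kb upstream of KLF2 served as negative control. Mean of 3 replications ± SEM.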

RPMI-8226 [17] = assay: Effect on human RPMI-8226 cells assessed as change in PRDM1 mRNA level at 1 uM for 3 days by ChIP-qPCR analysis; type: functional, cell-based; conditions: time 3.0 day; method in brief: as §3
MM1.S [18] = assay: Effect on human MM1.S cells assessed as change in Myc mRNA level at 1 uM for 3 days by ChIP-qPCR analysis; type: functional, cell-based; conditions: time 3.0 day; method in brief: as §3
MM1.S [19] = assay: Effect on human MM1.S cells assessed as change in IRF4 mRNA level at 1 uM for 3 days by ChIP-qPCR analysis; type: functional, cell-based; conditions: time 3.0 day; method in brief: as §3
MM1.S [20] = assay: Upregulation of IFN in human MM1.S cells assessed as increase in IFITM1 gene at 1 uM for 6 days by qRT-PCR analysis; type: functional, cell-based; conditions: time 6.0 day
KMS-12-PE [21] = assay: Effect on human KMS-12-PE cells assessed as change in IRF4 mRNA level by qRT-PCR analysis; type: functional, cell-based
Method in brief: (§4)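 Basal MYC and IRF4 mRNA in untreated cells measured by qRT-PCR. Normalized to ACTB; mean of 3 replications ± SEM.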

KMS-12-BM [22] = assay: Effect on human KMS-12-BM cells assessed as change in MYC mRNA level by qRT-PCR analysis; type: functional, cell-based; method in brief: as §4
KMS-12-BM [23] = assay: Effect on human KMS-12-BM cells assessed as decrease in MYC mRNA level at 1 uM for 6 days by qRT-PCR analysis; type: functional, cell-based; conditions: time 6.0 day
Method in brief: (§5)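 qRT-PCR of MYC and IRF4 after 1 μM DOT1L inhibitor for 6 days. Normalized to ACTB; mean of 3 replications ± SEM.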

KMS-12-PE [24] = assay: Effect on human KMS-12-PE cells assessed as decrease in MYC mRNA level at 1 uM for 6 days by qRT-PCR analysis; type: functional, cell-based; conditions: time 6.0 day; method in brief: as §5
KMS-12-PE [25] = assay: Effect on human KMS-12-PE cells assessed as decrease in IRF4 mRNA level at 1 uM for 6 days by qRT-PCR analysis; type: functional, cell-based; conditions: time 6.0 day; method in brief: as §5
U-266 = assay: Antiproliferative activity against human U-266 cells assessed as reduction in cell viability measured at 1 uM for 18 days; type: functional, cell-based; conditions: time 18.0 day
MM1.S [26] = assay: Upregulation of IFN in human MM1.S cells assessed as increase in ISG15 gene at 1 uM for 6 days by qRT-PCR analysis; conditions: time 6.0 day
MM1.S [27] = assay: Upregulation of IFN in human MM1.S cells assessed as increase in IFITM1 gene at 1 uM for 6 days by qRT-PCR analysis; conditions: time 6.0 day
RPMI-8226 [28] = assay: Upregulation of IFN in human RPMI-8226 cells assessed as increase in IFI44 gene at 1 uM for 6 days by qRT-PCR analysis; conditions: time 6.0 day

CC(C)N(C[C@H]1O[C@@H](n2cnc3c(N)ncnc32)[C@H](O)[C@@H]1O)[C@H]1C[C@@H](CCc2nc3cc(C(C)(C)C)ccc3[nH]2)C1 [PINOMETOSTAT]
Activity (RPMI-8226 [1]): Active
Activity (KMS-11): Active
Activity (KMS-12-PE [2]): inactive
Activity (RPMI-8226 [3]): Active
Activity (MM1.S [4]): Active
viability at 1 µM (RPMI-8226 [5]): 50.2%
Activity (RPMI-8226 [6]): 18.3%
viability at 1 µM (MM1.S [7]): 67.5%
Activity (MM1.S [8]): 0.05%
viability at 1 µM (RPMI-8226 [9]): 63.5%
Activity (RPMI-8226 [10]): 17.5%
viability at 1 µM (MM1.S [11]): 52.8%
viability at 1 µM (RPMI-8226 [12]): 76.6%
Activity (RPMI-8226 [13]): 9.83%
Activity (RPMI-8226 [14]): 6.18%
viability at 1 µM (MM1.S [15]): 96.7%
Activity (RPMI-8226 [16]): Active
Activity (RPMI-8226 [17]): Active
Activity (MM1.S [18]): Active
Activity (MM1.S [19]): Active
Activity (MM1.S [20]): Active
Activity (KMS-12-PE [21]): Active
Activity (KMS-12-BM [22]): Active
Activity (KMS-12-BM [23]): Active
Activity (KMS-12-PE [24]): Active
Activity (KMS-12-PE [25]): Active
Activity (U-266): Active
Activity (MM1.S [26]): Active
Activity (MM1.S [27]): Active
Activity (RPMI-8226 [28]): Active

CC(C)N(CCCNC(=O)Nc1ccc(C(C)(C)C)cc1)C[C@H]1O[C@@H](n2cc(Br)c3c(N)ncnc32)[C@H](O)[C@@H]1O
Activity (RPMI-8226 [1]): Active
Activity (KMS-11): Active
Activity (KMS-12-PE [2]): inactive
Activity (RPMI-8226 [3]): Active
Activity (MM1.S [4]): Active
viability at 1 µM (RPMI-8226 [5]): 66.9%
Activity (RPMI-8226 [6]): 12.9%
viability at 1 µM (MM1.S [7]): 67.9%
Activity (MM1.S [8]): 0.21%
viability at 1 µM (RPMI-8226 [9]): 60.9%
Activity (RPMI-8226 [10]): 20.2%
viability at 1 µM (MM1.S [11]): 42.4%
viability at 1 µM (RPMI-8226 [12]): 77.8%
Activity (RPMI-8226 [13]): 8.85%
Activity (RPMI-8226 [14]): 6.32%
viability at 1 µM (MM1.S [15]): 92.3%
Activity (RPMI-8226 [16]): Active
Activity (RPMI-8226 [17]): Active
Activity (MM1.S [18]): Active
Activity (MM1.S [19]): Active
Activity (MM1.S [20]): Active
Activity (KMS-12-PE [21]): Active
Activity (KMS-12-BM [22]): Active
Activity (KMS-12-BM [23]): Active
Activity (KMS-12-PE [24]): Active
Activity (KMS-12-PE [25]): Active
Activity (U-266): Active
Activity (MM1.S [26]): Active
Activity (MM1.S [27]): Active
Activity (RPMI-8226 [28]): Active
